Tests used:
Rattus norvegicus [1] = experiment: Hypolipidemic activity in Wistar rat assessed as reduction in plasma cholesterol level at 463 umol/kg/day administered through diet for 4 days; assay type: functional; details: 96 h
Outline: (§1)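 Young male Wistar rats, 170-190 g initial weight, groups of six, given compound mixed thoroughly into Purina Lab Chow ad libitum for 4 or 10 days as stated. Daily dose calculated from food consumption and body weight. Bled by cardiac puncture at end of treatment; plasma cholesterol measured by automated procedure. Expressed as percent reduction versus simultaneous untreated control group; Student's t test.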

Rattus norvegicus [2] = experiment: Hypolipidemic activity in Wistar rat assessed as reduction in plasma triglyceride level at 463 umol/kg/day administered through diet for 4 days; assay type: functional; details: 96 h
Rattus norvegicus [3] = experiment: Increase in liver weight in Wistar rat at 463 umol/kg/day administered through diet for 4 days; assay type: ADME, organism-based; details: in vivo, po, 96 h
Rattus norvegicus [4] = experiment: Hypolipidemic activity in Wistar rat assessed as reduction in plasma triglyceride level at 406 umol/kg/day administered through diet for 10 days; assay type: functional; details: 240 h
Rattus norvegicus [5] = experiment: Hypolipidemic activity in Wistar rat assessed as reduction in plasma triglyceride level at 400 umol/kg/day administered through diet for 4 days; assay type: functional; details: 96 h
Rattus norvegicus [6] = experiment: Hypolipidemic activity in Wistar rat assessed as reduction in plasma cholesterol level at 406 umol/kg/day administered through diet for 10 days; assay type: functional; details: 240 h
Outline: (§2)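 Young male Wistar rats, 170-190 g at start, in groups of six, given compound mixed into Purina Lab Chow ad libitum for 4 or 10 days as stated. Daily dose was calculated from food consumption and body weight. Plasma was taken by cardiac puncture at the end and cholesterol measured by automated procedure. Results are % reduction versus a concurrent untreated control group, with Student's t test.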

Rattus norvegicus [7] = experiment: Hypolipidemic activity in Wistar rat assessed as reduction in plasma cholesterol level at 400 umol/kg/day administered through diet for 4 days; assay type: functional; details: 96 h; outline: as §2
Rattus norvegicus [8] = experiment: Increase in liver weight in Wistar rat at 406 umol/kg/day administered through diet for 10 days; assay type: ADME, organism-based; details: in vivo, po, 240 h
Rattus norvegicus [9] = experiment: Increase in liver weight in Wistar rat at 400 umol/kg/day administered through diet for 4 days; assay type: ADME, organism-based; details: in vivo, po, 96 h
Rattus norvegicus [10] = experiment: Increase in cholesterol level in Wistar rat liver at 406 umol/kg/day administered through diet for 10 days; assay type: ADME, organism-based; details: in vivo, po, 240 h
Rattus norvegicus [11] = experiment: Increase in cholesterol level in Wistar rat liver at 400 umol/kg/day administered through diet for 4 days; assay type: ADME, organism-based; details: in vivo, po, 96 h
Rattus norvegicus [12] = experiment: Hypolipidemic activity in Wistar rat assessed as reduction in plasma cholesterol level at 524 umol/kg/day administered through diet for 4 days; assay type: functional; details: 96 h; outline: as §1
Rattus norvegicus [13] = experiment: Hypolipidemic activity in Wistar rat assessed as reduction in plasma triglyceride level at 524 umol/kg/day administered through diet for 4 days; assay type: functional; details: 96 h
Rattus norvegicus [14] = experiment: Increase in liver weight in Wistar rat at 524 umol/kg/day administered through diet for 4 days; assay type: ADME, organism-based; details: in vivo, po, 96 h
Rattus norvegicus [15] = experiment: Hypolipidemic activity in Wistar rat assessed as reduction in plasma cholesterol level at 381 umol/kg/day administered through diet for 4 days; assay type: functional; details: 96 h; outline: as §2
Rattus norvegicus [16] = experiment: Hypolipidemic activity in Wistar rat assessed as reduction in plasma triglyceride level at 381 umol/kg/day administered through diet for 4 days; assay type: functional; details: 96 h
Outline: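 Young male Wistar rats (170-190 g initial weight), groups of six, fed test compound mixed into Purina Lab Chow ad libitum; daily dose calculated from food consumption and body weight. Bled by cardiac puncture at end of treatment; plasma triglycerides measured by automated procedure. Results given as percent reduction versus a simultaneous untreated control group, with significance by Student's t test.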

Rattus norvegicus [17] = experiment: Increase in liver weight in Wistar rat at 381 umol/kg/day administered through diet for 4 days; assay type: ADME, organism-based; details: in vivo, po, 96 h
Rattus norvegicus [18] = experiment: Hypolipidemic activity in Wistar rat assessed as reduction in plasma triglyceride level at 402 umol/kg/day administered through diet for 10 days; assay type: functional; details: 240 h
Rattus norvegicus [19] = experiment: Hypolipidemic activity in Wistar rat assessed as reduction in plasma triglyceride level at 179 umol/kg/day administered through diet for 10 days; assay type: functional; details: 240 h
Outline: (§3)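 Young male Wistar rats (initial weight 170-190 g), groups of six, fed compound mixed into Purina Lab Chow ad libitum for 4 or 10 days; daily dose calculated from food consumption and body weight. Bled by cardiac puncture; plasma cholesterol and triglycerides by automated procedures; percent reduction versus simultaneous untreated controls, Student's t test.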

Rattus norvegicus [20] = experiment: Hypolipidemic activity in Wistar rat assessed as reduction in plasma triglyceride level at 85 umol/kg/day administered through diet for 10 days; assay type: functional; details: 240 h
Rattus norvegicus [21] = experiment: Hypolipidemic activity in Wistar rat assessed as reduction in plasma cholesterol level at 402 umol/kg/day administered through diet for 10 days; assay type: functional; details: 240 h; outline: as §2
Rattus norvegicus [22] = experiment: Hypolipidemic activity in Wistar rat assessed as reduction in plasma cholesterol level at 179 umol/kg/day administered through diet for 10 days; assay type: functional; details: 240 h; outline: as §2
Rattus norvegicus [23] = experiment: Hypolipidemic activity in Wistar rat assessed as reduction in plasma cholesterol level at 85 umol/kg/day administered through diet for 10 days; assay type: functional; details: 240 h; outline: as §3
Rattus norvegicus [24] = experiment: Increase in liver weight in Wistar rat at 402 umol/kg/day administered through diet for 10 days; assay type: ADME, organism-based; details: in vivo, po, 240 h
Rattus norvegicus [25] = experiment: Increase in liver weight in Wistar rat at 179 umol/kg/day administered through diet for 10 days; assay type: ADME, organism-based; details: in vivo, po, 240 h
Rattus norvegicus [26] = experiment: Increase in liver weight in Wistar rat at 85 umol/kg/day administered through diet for 10 days; assay type: ADME, organism-based; details: in vivo, po, 240 h
Rattus norvegicus [27] = experiment: Increase in cholesterol level in Wistar rat liver at 402 umol/kg/day administered through diet for 10 days; assay type: ADME, organism-based; details: in vivo, po, 240 h
Rattus norvegicus [28] = experiment: Increase in cholesterol level in Wistar rat liver at 179 umol/kg/day administered through diet for 10 days; assay type: ADME, organism-based; details: in vivo, po, 240 h
Outline: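 Male Wistar rats (170-190 g), six per group, given compound by admixture to lab chow ad libitum for 4 or 10 days, dose derived from food intake. Liver cholesterol determined by automated procedure, expressed as mg/g wet tissue, compared with an untreated control group by Student's t test.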

Rattus norvegicus [29] = experiment: Increase in cholesterol level in Wistar rat liver at 85 umol/kg/day administered through diet for 10 days; assay type: ADME, organism-based; details: in vivo, po, 240 h
Rattus norvegicus [30] = experiment: Hypolipidemic activity in Wistar rat assessed as reduction in plasma triglyceride level at 944 umol/kg/day administered through diet for 10 days; assay type: functional; details: 240 h
Rattus norvegicus [31] = experiment: Hypolipidemic activity in Wistar rat assessed as reduction in plasma triglyceride level at 303 umol/kg/day administered through diet for 10 days; assay type: functional; details: 240 h
Outline: (§4)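 Young male Wistar rats, 170-190 g initial weight, six per group, fed drug mixed thoroughly into Purina Lab Chow ad libitum for the stated days; daily dose calculated from food consumption and body weight. Bled by cardiac puncture at end; plasma cholesterol and triglycerides by automated procedures, expressed as percent reduction versus simultaneous untreated controls; Student's t test.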

Rattus norvegicus [32] = experiment: Hypolipidemic activity in Wistar rat assessed as reduction in plasma triglyceride level at 89 umol/kg/day administered through diet for 10 days; assay type: functional; details: 240 h
Rattus norvegicus [33] = experiment: Hypolipidemic activity in Wistar rat assessed as reduction in plasma cholesterol level at 944 umol/kg/day administered through diet for 10 days; assay type: functional; details: 240 h; outline: as §3
Rattus norvegicus [34] = experiment: Hypolipidemic activity in Wistar rat assessed as reduction in plasma cholesterol level at 303 umol/kg/day administered through diet for 10 days; assay type: functional; details: 240 h; outline: as §2
Rattus norvegicus [35] = experiment: Hypolipidemic activity in Wistar rat assessed as reduction in plasma cholesterol level at 89 umol/kg/day administered through diet for 10 days; assay type: functional; details: 240 h; outline: as §3
Rattus norvegicus [36] = experiment: Increase in liver weight in Wistar rat at 944 umol/kg/day administered through diet for 10 days; assay type: ADME, organism-based; details: in vivo, po, 240 h
Rattus norvegicus [37] = experiment: Increase in liver weight in Wistar rat at 303 umol/kg/day administered through diet for 10 days; assay type: ADME, organism-based; details: in vivo, po, 240 h
Rattus norvegicus [38] = experiment: Increase in liver weight in Wistar rat at 89 umol/kg/day administered through diet for 10 days; assay type: ADME, organism-based; details: in vivo, po, 240 h
Rattus norvegicus [39] = experiment: Increase in cholesterol level in Wistar rat liver at 944 umol/kg/day administered through diet for 10 days; assay type: ADME, organism-based; details: in vivo, po, 240 h
Rattus norvegicus [40] = experiment: Increase in cholesterol level in Wistar rat liver at 303 umol/kg/day administered through diet for 10 days; assay type: ADME, organism-based; details: in vivo, po, 240 h
Rattus norvegicus [41] = experiment: Increase in cholesterol level in Wistar rat liver at 89 umol/kg/day administered through diet for 10 days; assay type: ADME, organism-based; details: in vivo, po, 240 h
Rattus norvegicus [42] = experiment: Hypolipidemic activity in Wistar rat assessed as reduction in plasma cholesterol level at 291 umol/kg/day administered through diet for 4 days; assay type: functional; details: 96 h; outline: as §2
Rattus norvegicus [43] = experiment: Hypolipidemic activity in Wistar rat assessed as reduction in plasma triglyceride level at 291 umol/kg/day administered through diet for 4 days; assay type: functional; details: 96 h; outline: as §4
Rattus norvegicus [44] = experiment: Increase in liver weight in Wistar rat at 291 umol/kg/day administered through diet for 4 days; assay type: ADME, organism-based; details: in vivo, po, 96 h

## CCCCCCCCCCCCCCSc1ccc(C(=O)O)s1
Rattus norvegicus [1]
  inhibition in vivo at 463 µmol/kg: 15%
Rattus norvegicus [2]
  inhibition in vivo at 463 µmol/kg: 61%
Rattus norvegicus [3]
  Activity: 4%

## CCCCCCCCCCCCOc1ccc(C(=O)CC(=O)OC)cc1
Rattus norvegicus [4]
  inhibition in vivo at 406 µmol/kg: 71%
Rattus norvegicus [5]
  inhibition in vivo at 400 µmol/kg: 84%
Rattus norvegicus [6]
  inhibition in vivo at 406 µmol/kg: 27%
Rattus norvegicus [7]
  inhibition in vivo at 400 µmol/kg: 35%
Rattus norvegicus [8]
  Activity: 34%
Rattus norvegicus [9]
  Activity: 22%
Rattus norvegicus [10]
  Activity: 24%
Rattus norvegicus [11]
  Activity: 32%

## CCCCCCCCCCCCCCOc1ccco1
Rattus norvegicus [12]
  inhibition in vivo at 524 µmol/kg: 0%
Rattus norvegicus [13]
  inhibition in vivo at 524 µmol/kg: 0%
Rattus norvegicus [14]
  Activity: 1%

## CCCCCCCCCCCCCCOc1c(Cl)cc(C(=O)OC)cc1Cl
Rattus norvegicus [15]
  inhibition in vivo at 381 µmol/kg: 1%
Rattus norvegicus [16]
  inhibition in vivo at 381 µmol/kg: 73%
Rattus norvegicus [17]
  Activity: 0%

## CCCCCCCCCCCCCCOc1ccc(C(=O)CC(=O)OC)cc1
Rattus norvegicus [18]
  inhibition in vivo at 402 µmol/kg: 75%
Rattus norvegicus [19]
  inhibition in vivo at 179 µmol/kg: 54%
Rattus norvegicus [20]
  inhibition in vivo at 85 µmol/kg: 44%
Rattus norvegicus [21]
  inhibition in vivo at 402 µmol/kg: 40%
Rattus norvegicus [22]
  inhibition in vivo at 179 µmol/kg: 27%
Rattus norvegicus [23]
  inhibition in vivo at 85 µmol/kg: 9%
Rattus norvegicus [24]
  Activity: 7%
Rattus norvegicus [25]
  Activity: 3%
Rattus norvegicus [26]
  Activity: 0%
Rattus norvegicus [27]
  Activity: 9%
Rattus norvegicus [28]
  Activity: 4%
Rattus norvegicus [29]
  Activity: 0%

## CCCCCCCCCCCCc1ccc(C(=O)CC(=O)OC)cc1
Rattus norvegicus [30]
  inhibition in vivo at 944 µmol/kg: 84%
Rattus norvegicus [31]
  inhibition in vivo at 303 µmol/kg: 63%
Rattus norvegicus [32]
  inhibition in vivo at 89 µmol/kg: 6%
Rattus norvegicus [33]
  inhibition in vivo at 944 µmol/kg: 53%
Rattus norvegicus [34]
  inhibition in vivo at 303 µmol/kg: 37%
Rattus norvegicus [35]
  inhibition in vivo at 89 µmol/kg: 4%
Rattus norvegicus [36]
  Activity: 20%
Rattus norvegicus [37]
  Activity: 7%
Rattus norvegicus [38]
  Activity: 8%
Rattus norvegicus [39]
  Activity: 151%
Rattus norvegicus [40]
  Activity: 97%
Rattus norvegicus [41]
  Activity: 38%

## CCCCCCCCCCCCCCOc1ccc(C(=O)O)c(OCCCCCCCCCCCCCC)c1
Rattus norvegicus [42]
  inhibition in vivo at 291 µmol/kg: 0%
Rattus norvegicus [43]
  inhibition in vivo at 291 µmol/kg: 0%
Rattus norvegicus [44]
  Activity: 7%
